Experimental data from ChEMBL document CHEMBL4359902, “Development of novel chromeno[4,3-c]pyrazol-4(2H)-one derivates bearing sulfonylpiperazine as antitumor inhibitors targeting PI3Kα” (Eur J Med Chem, 2019).

Assays:
A549 = assay: Antiproliferative activity against human A549 cells assessed as reduction in cell viability after 48 hrs by MTT assay; type: functional, cell-based; conditions: A549, 48 h
[1] = molecular target: T1, Phosphatidylinositol 4,5-bisphosphate 3-kinase catalytic subunit alpha isoform (Homo sapiens, UniProt P42336); assay: Inhibition of PI3Kalpha (unknown origin) using diC8-PI(4,5)P2 as substrate incubated for 3 hrs in presence of ATP by fluorescence polarization assay
Method in brief: (§1)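 Fluorescence polarization competition assay, 10 μL reactions at pH 7: 2.5 mM MgCl₂, 5 mM HEPES, ATP, 10 mM DTT, 50 ng PI3K isoform, diC8-PI(4,5)P2 substrate. After 3 h at room temperature, reactions were chelator-quenched. Phosphoinositide binding protein and fluorophore-labelled tracer were added, then 1 h dark equilibration and polarization read.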

[2] = molecular target: Phosphatidylinositol 4,5-bisphosphate 3-kinase catalytic subunit beta isoform (Homo sapiens, UniProt P42338); assay: Inhibition of PI3Kbeta (unknown origin) using diC8-PI(4,5)P2 as substrate incubated for 3 hrs in presence of ATP by fluorescence polarization assay; method in brief: as §1
[3] = molecular target: Phosphatidylinositol 4,5-bisphosphate 3-kinase catalytic subunit gamma isoform (Homo sapiens, UniProt P48736); assay: Inhibition of PI3Kgamma (unknown origin) using diC8-PI(4,5)P2 as substrate incubated for 3 hrs in presence of ATP by fluorescence polarization assay; method in brief: as §1
[4] = molecular target: T1, Phosphatidylinositol 4,5-bisphosphate 3-kinase catalytic subunit alpha isoform; assay: Inhibition of PI3K-alpha in human HCT116 cells assessed as decrease in phosphorylated Akt protein expression level measured after 24 hrs by Western blot analysis; type: cell-based
Method in brief: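 HCT-116 cells exposed for 24 h at 0.25, 0.5 and 1 μM, lysed in RIPA buffer, and analysed by SDS-PAGE/PVDF Western blot for p-Akt (Ser473) and p-S6K. β-actin internal control; densitometry mean ± SEM, n = 3.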

HCT-116 [5] = assay: Cell cycle arrest in human HCT116 cells assessed as accumulation at G1 phase at 0.25 uM measured after 24 hrs by propidium iodide staining based flow cytometry analysis (reference value: 42.01 %); type: functional
HCT-116 [6] = assay: Cell cycle arrest in human HCT116 cells assessed as accumulation at G2 phase at 0.25 uM measured after 24 hrs by propidium iodide staining based flow cytometry analysis (reference value: 7.86 %); type: functional
HCT-116 [7] = assay: Cell cycle arrest in human HCT116 cells assessed as accumulation at S phase at 0.25 uM measured after 24 hrs by propidium iodide staining based flow cytometry analysis (reference value: 50.12 %); type: functional
HCT-116 [8] = assay: Cell cycle arrest in human HCT116 cells assessed as accumulation at G2 phase at 0.5 uM measured after 24 hrs by propidium iodide staining based flow cytometry analysis (reference value: 7.86 %); type: functional
HCT-116 [9] = assay: Cell cycle arrest in human HCT116 cells assessed as accumulation at S phase at 0.5 uM measured after 24 hrs by propidium iodide staining based flow cytometry analysis (reference value: 50.12 %); type: functional
HCT-116 [10] = assay: Cell cycle arrest in human HCT116 cells assessed as accumulation at G1 phase at 1 uM measured after 24 hrs by propidium iodide staining based flow cytometry analysis (reference value: 42.01 %); type: functional
HCT-116 [11] = assay: Cell cycle arrest in human HCT116 cells assessed as accumulation at S phase at 1 uM measured after 24 hrs by propidium iodide staining based flow cytometry analysis (reference value: 50.12 %); type: functional
HCT-116 [12] = assay: Induction of apoptosis in human HCT116 cells assessed as viable cells at 0.25 uM measured after 24 hrs by annexin-v-FITC/propidium iodide staining based FACScan flow cytometry analysis (reference value: 78.5 %); type: functional; conditions: HCT-116, 24 h, read-out: Activity
HCT-116 [13] = assay: Induction of apoptosis in human HCT116 cells assessed as necrotic cells at 0.25 uM measured after 24 hrs by annexin-v-FITC/propidium iodide staining based FACScan flow cytometry analysis (reference value: 1.87 %); type: functional
HCT-116 [14] = assay: Induction of apoptosis in human HCT116 cells assessed as viable cells at 0.5 uM measured after 24 hrs by annexin-v-FITC/propidium iodide staining based FACScan flow cytometry analysis (reference value: 78.5 %); type: functional; conditions: HCT-116, 24 h, read-out: Activity
HCT-116 [15] = assay: Induction of apoptosis in human HCT116 cells assessed as late apoptotic cells at 0.5 uM measured after 24 hrs by annexin-v-FITC/propidium iodide staining based FACScan flow cytometry analysis (reference value: 9.61 %); type: functional
HCT-116 [16] = assay: Induction of apoptosis in human HCT116 cells assessed as viable cells at 1 uM measured after 24 hrs by annexin-v-FITC/propidium iodide staining based FACScan flow cytometry analysis (reference value: 78.5 %); type: functional; conditions: HCT-116, 24 h, read-out: Activity
HCT-116 [17] = assay: Induction of apoptosis in human HCT116 cells assessed as early apoptotic cells at 1 uM measured after 24 hrs by annexin-v-FITC/propidium iodide staining based FACScan flow cytometry analysis (reference value: 10.0 %); type: functional
HCT-116 [18] = assay: Induction of apoptosis in human HCT116 cells assessed as upregulation of BAX expression measured after 24 hrs by Western blot analysis; type: functional, cell-based
Method in brief: (§2)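 HCT-116 cells treated at 0.25, 0.5 and 1 μM for 24 h, lysed in RIPA buffer with PMSF. Proteins separated by SDS-PAGE (8% or 10%), transferred to PVDF and probed with primary antibodies and HRP secondaries. β-actin served as internal control; bands quantified as bar graphs.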

HCT-116 [19] = assay: Induction of apoptosis in human HCT116 cells assessed as increase in cleaved caspase-3 protein level measured after 24 hrs by Western blot analysis; type: functional, cell-based; method in brief: as §2

T1 sequence (P42336 whole entry, canonical isoform): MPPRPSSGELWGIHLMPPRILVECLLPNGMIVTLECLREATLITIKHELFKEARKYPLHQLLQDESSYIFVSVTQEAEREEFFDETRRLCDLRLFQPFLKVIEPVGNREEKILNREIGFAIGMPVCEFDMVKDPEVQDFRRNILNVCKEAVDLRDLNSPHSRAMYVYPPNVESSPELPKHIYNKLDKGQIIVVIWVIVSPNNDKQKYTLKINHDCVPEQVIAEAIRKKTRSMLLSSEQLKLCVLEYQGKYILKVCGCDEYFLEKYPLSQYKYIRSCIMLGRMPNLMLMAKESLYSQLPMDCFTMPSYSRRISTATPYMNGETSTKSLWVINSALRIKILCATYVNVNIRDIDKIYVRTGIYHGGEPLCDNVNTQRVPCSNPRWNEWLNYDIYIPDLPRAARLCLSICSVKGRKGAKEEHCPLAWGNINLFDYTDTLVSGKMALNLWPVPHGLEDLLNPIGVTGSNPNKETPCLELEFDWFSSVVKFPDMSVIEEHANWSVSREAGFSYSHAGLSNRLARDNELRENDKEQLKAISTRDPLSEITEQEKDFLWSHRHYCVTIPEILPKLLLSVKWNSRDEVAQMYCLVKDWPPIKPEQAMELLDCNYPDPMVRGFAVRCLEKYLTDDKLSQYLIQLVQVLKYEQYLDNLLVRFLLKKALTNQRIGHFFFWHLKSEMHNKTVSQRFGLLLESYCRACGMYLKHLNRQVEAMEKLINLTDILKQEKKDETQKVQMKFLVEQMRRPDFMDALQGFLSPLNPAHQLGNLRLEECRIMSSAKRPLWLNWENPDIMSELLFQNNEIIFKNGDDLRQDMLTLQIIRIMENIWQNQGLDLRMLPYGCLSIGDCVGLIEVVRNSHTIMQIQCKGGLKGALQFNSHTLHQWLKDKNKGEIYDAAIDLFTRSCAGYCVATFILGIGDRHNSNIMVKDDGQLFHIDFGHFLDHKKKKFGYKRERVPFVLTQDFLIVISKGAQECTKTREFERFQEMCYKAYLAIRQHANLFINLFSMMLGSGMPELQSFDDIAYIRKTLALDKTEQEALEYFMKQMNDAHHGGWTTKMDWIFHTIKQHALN
Chain of Phosphatidylinositol 4,5-bisphosphate 3-kinase catalytic subunit gamma isoform (P48736 whole entry, canonical isoform): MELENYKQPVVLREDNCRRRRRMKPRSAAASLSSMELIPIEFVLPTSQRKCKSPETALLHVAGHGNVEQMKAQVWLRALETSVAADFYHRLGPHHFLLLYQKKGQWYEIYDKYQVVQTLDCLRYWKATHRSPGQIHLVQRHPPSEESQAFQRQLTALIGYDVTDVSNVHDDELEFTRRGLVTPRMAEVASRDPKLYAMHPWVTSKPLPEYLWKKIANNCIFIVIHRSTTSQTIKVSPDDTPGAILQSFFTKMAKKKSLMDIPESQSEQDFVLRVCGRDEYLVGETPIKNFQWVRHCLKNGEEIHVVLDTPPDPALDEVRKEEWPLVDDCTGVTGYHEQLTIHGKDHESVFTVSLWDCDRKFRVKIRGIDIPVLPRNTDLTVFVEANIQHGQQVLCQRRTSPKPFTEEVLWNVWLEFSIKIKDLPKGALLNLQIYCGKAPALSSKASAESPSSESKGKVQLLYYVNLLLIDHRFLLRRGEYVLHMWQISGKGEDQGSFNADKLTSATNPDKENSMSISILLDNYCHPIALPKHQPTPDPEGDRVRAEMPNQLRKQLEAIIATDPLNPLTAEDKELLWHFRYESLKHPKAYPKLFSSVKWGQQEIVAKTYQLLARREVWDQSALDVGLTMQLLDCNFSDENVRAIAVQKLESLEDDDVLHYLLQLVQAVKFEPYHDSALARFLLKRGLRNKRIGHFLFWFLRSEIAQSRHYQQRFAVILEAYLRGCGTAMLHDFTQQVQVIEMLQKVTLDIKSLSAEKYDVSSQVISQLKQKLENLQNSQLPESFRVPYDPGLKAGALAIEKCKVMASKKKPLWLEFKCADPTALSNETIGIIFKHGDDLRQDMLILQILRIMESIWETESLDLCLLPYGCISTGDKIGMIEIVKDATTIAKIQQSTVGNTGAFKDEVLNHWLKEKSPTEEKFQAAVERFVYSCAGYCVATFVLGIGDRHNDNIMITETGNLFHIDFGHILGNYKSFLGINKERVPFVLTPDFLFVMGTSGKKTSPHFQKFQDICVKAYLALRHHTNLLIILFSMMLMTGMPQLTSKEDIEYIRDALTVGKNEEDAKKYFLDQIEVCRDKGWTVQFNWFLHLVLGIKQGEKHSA
Chain of Phosphatidylinositol 4,5-bisphosphate 3-kinase catalytic subunit beta isoform (P42338 whole entry, canonical isoform): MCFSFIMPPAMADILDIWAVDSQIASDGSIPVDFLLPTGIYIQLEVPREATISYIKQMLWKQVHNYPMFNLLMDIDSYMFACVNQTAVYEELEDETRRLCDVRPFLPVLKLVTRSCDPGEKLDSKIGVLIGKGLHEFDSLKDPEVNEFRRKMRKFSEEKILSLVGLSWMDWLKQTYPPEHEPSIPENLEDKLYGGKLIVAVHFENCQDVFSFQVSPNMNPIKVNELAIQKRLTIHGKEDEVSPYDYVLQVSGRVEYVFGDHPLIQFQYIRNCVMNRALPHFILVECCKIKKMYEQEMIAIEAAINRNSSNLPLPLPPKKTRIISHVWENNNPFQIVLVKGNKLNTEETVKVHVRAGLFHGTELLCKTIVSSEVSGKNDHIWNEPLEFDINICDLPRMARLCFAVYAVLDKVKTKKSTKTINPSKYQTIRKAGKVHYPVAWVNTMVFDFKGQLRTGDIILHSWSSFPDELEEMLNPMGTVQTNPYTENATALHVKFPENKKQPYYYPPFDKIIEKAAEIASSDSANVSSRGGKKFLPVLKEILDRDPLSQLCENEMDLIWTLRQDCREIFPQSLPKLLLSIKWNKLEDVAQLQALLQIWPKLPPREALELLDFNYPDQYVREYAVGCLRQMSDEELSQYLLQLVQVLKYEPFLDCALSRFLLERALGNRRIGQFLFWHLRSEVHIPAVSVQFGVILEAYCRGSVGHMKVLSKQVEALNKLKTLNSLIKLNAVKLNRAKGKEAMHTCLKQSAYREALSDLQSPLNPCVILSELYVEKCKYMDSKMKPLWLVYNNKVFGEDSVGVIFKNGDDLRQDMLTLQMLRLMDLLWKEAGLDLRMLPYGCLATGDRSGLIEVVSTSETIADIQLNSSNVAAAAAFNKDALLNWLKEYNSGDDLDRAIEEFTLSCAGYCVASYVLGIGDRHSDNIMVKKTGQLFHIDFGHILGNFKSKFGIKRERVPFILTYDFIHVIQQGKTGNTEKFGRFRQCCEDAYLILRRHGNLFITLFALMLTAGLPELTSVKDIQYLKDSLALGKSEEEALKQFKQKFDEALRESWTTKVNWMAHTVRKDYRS

O=c1oc2ccccc2c2nn(CN3CCN(S(=O)(=O)c4ccc(Cl)c([N+](=O)[O-])c4)CC3)cc12
IC50 (A549): 60 nM | IC50 [1]: 9 nM | IC50 [2]: 120 nM | IC50 [3]: 81 nM | inhibition [4]: Dose-dependent effect | Activity (HCT-116 [5]): 46.87% | Activity (HCT-116 [6]): 10.73% | Activity (HCT-116 [7]): 42.4% | Activity (HCT-116 [8]): 9.52% | Activity (HCT-116 [9]): 39.53% | Activity (HCT-116 [10]): 58.13% | Activity (HCT-116 [11]): 33.78% | viability at 0.25 µM (HCT-116 [12]): 56% | Activity (HCT-116 [13]): 6.98% | viability at 0.5 µM (HCT-116 [14]): 46% | Activity (HCT-116 [15]): 30.8% | viability at 1 µM (HCT-116 [16]): 36.6% | Activity (HCT-116 [17]): 25.5% | Activity (HCT-116 [18]): Dose-dependent effect | Activity (HCT-116 [19]): Dose-dependent effect
